# High-throughput results: PubChem BioAssay, several laboratories
# Compounds with a hit are over-represented: about 1.8% of the library has one in this group of screens.
# NSD2 inh: NSD2 histone methyltransferase inhibitors, primary screen, biochemical, AlphaScreen, single concentration, set 2; Histone-lysine N-methyltransferase NSD2 (Homo sapiens), O96028; NSD2 peptide methylation, 120 min; inhibition, % at 12.5 µM; 310,000 tested, 0.54% active; in the data active means inhibition above about 50%
# CASP6 VEID inh: human caspase-6 inhibitors, primary screen, biochemical, VEID-R110 fluorescence, single point, set 2; inhibition, % at 12.5 µM; AID 686996, 2013; P55212; 350,000 tested, 0.53% active; purified caspase-6, Z-VEID-R110 cleavage fluorescence;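 active means mean inhibition across replicates at least about 35%, with every replicate also reaching that limit, limit read from the data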;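 further: 0% = median of neutral control wells and 100% = no fluorescence left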
# MBD2 inh: inhibitors of MBD2 binding to methylated DNA, primary screen, biochemical, TR-FRET, DNA-binding domain, human. Methyl-CpG-binding domain protein 2 (Homo sapiens), Q9UBB5. MBD2 binding to methylated oligonucleotide. inhibition, % at 4.4 µM. 370,000 tested, 0.31% active. AID 686964, 2013; in the data active means inhibition above about 13%
# Target sequence (Q9UBB5 whole entry, looked up, the tested form may be a part): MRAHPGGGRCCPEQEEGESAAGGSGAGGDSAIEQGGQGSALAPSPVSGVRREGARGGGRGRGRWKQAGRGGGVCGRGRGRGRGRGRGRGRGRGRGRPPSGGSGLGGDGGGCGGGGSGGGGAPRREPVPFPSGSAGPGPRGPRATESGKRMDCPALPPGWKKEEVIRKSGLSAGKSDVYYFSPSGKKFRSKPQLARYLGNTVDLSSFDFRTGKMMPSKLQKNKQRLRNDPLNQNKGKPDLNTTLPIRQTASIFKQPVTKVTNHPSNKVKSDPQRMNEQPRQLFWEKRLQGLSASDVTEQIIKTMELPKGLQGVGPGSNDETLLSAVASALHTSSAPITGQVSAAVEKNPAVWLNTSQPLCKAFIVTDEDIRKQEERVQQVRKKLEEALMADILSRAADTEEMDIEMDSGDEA
# LEDGF integ inh: blockers of LEDGF/p75-dependent integrase strand transfer – biochemical, TR-FRET, high throughput, primary screen | HIV-1 integrase (with human LEDGF/p75) | TR-FRET IN-LEDGF/p75 DNA integration, Eu/Cy5 | inhibition, % at 3.7 µM | 370,000 tested, 0.64% active | AID 743269, 2014;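 active means inhibition above the screen-wide mean plus 3 SD, cut at about 13% in these data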;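 further: signal is the Cy5 over europium emission ratio at 671 and 618 nm; 0% = plate median of compound wells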
# UHRF1 binding: UHRF1 methylated DNA binding inhibitors, primary screen, counter-screen for MBD2 inhibitor project, biochemical, TR-FRET, human UHRF1, single concentration; UHRF1 binding to methylated oligo; 370,000 tested, 0.75% active; inhibition, % at 4.4 µM; E3 ubiquitin-protein ligase UHRF1 (Homo sapiens), Q96T88; in the data active means inhibition above about 21%;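 further: UHRF1 SRA domain binding a hemimethylated CpG hairpin DNA probe; 0% = median of test compound wells and 100% = reference inhibitor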
# TDP2 inh: human TDP2 enzyme inhibitors, primary screen, biochemical, epi absorbance, recombinant enzyme; Tyrosyl-DNA phosphodiesterase 2 (Homo sapiens), O95551; T5PNP hydrolysis, p-nitrophenol absorbance 415 nm; inhibition, % at 12.8 µM; 370,000 tested, 0.34% active; AID 720702, 2013;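 active means inhibition above the mean of all tested compounds plus 3 SD, set per campaign, cut at about 25% in these data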;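 further: 0% = DMSO with enzyme and 100% = buffer with substrate but no TDP2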
#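 System – recombinant human TDP2 · Amount – 120 nM TDP2 per well · Buffer or medium – Mg2+-containing Tris-HCl buffer, pH 7.5 · Reagent – T5PNP substrate, 5 mM · Dosing – 12.8 µM single point, 1% DMSO · Incubation – 2 h at 37 °C · Measured by – epi absorbance · Read-out basis – percent inhibition · Benchmarks – high control without enzyme, low control DMSO plus TDP2 · Repeats – singlicate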
# The depositor's hits bear a star; nt = no result shown.
SMILES,NSD2 inh,CASP6 VEID inh,MBD2 inh,LEDGF integ inh,UHRF1 binding,TDP2 inh
Oc1ccc(N=Cc2cc(Br)c(N3CCOCC3)o2)cc1,10,10,-1,0,-5,0
CC=Cc1ccc2n(c1=O)C[C@H]1[C@H](CO)[C@@H](C(=O)NCc3ccccn3)[C@@H]2N1CC1CC1 (mixture of isomers),nt,-1,nt,nt,nt,nt
CC(C)NC(=O)C1(C)CCN1C(=O)c1ccc2c(c1)OCO2 (stereo not drawn),0,71*,-5,0,-1,7
CCCC#Cc1ccc([C@H]2[C@H]3CN(C(=O)c4ccc5c(c4)OCO5)CCCCN3[C@H]2CO)cc1,nt,2,nt,nt,nt,nt
COc1cc(NC(=O)COC(=O)CNC(=O)c2ccc(Cl)cc2)c(C)cc1[N+](=O)[O-],1,nt,-2,-2,3,1
Cc1ccc(NC(=O)CNC(=O)c2ccc(C)o2)cc1,0,-2,3,-1,-1,8
C/C(=N\NC(=O)c1sccc1-n1cccc1)c1cccs1,-1,nt,2,-7,41*,-2
N#Cc1cccc(NC(=O)COC(=O)c2ccccc2Sc2ccccc2C#N)c1,0,1,-4,2,34*,-2
Nc1nonc1-c1nc2ccccc2n1CC(=O)Nc1ccccc1,3,-2,-3,-2,1,6
CC(=O)Nc1ccc(NC(=O)COC(=O)c2n[nH]c3ccccc23)cc1,-5,9,-2,0,32*,1
O=C(NCC(c1cccs1)N1CCOCC1)c1cc([N+](=O)[O-])cc([N+](=O)[O-])c1 (stereo not drawn),0,0,7,-1,1,6
O=C(CCl)N1CCN(S(=O)(=O)c2ccc3ccccc3c2)CC1,nt,74*,-1,1,-1,7
O=C(NC1CCN(Cc2ccccc2)CC1)c1cccc(OC(F)F)c1,1,-4,-2,-1,0,-7
Cc1cc(C)n2cc(CSc3nnc(N)s3)nc2n1,6,nt,7,9,22*,5
C=C(C)CCC(C)N1CCC(n2nccc2NC(=O)CCCc2ccccc2)CC1 (stereo not drawn),2,0,2,1,21*,6
COc1ccc(NC(=O)Nc2ccc3c(c2)C(=O)N([C@@H](C)CO)C[C@@H](C)[C@@H](CN(C)C(=O)Nc2c(C)noc2C)OCCCC[C@@H](C)O3)cc1,nt,-1,nt,nt,nt,nt
CCCSC1=N/C(=C\c2ccsc2)C(=O)S1,4,nt,6,3,6,-7
Cc1ccc(C(=O)Nc2cccc(-c3cnc4ccccc4n3)c2)cc1,-1,nt,3,-2,-2,2
COc1cc(/C=N/NC(=O)CC2C(=O)NN=C2C)ccc1O (stereo not drawn),-2,0,0,74*,-2,-1
CC(C)CNC(=O)C1(C)CCCN1C(=O)Cc1cccc2ccccc12 (stereo not drawn),1,54*,-1,2,0,3
COc1ccc2nc(C)cc(Nc3ccc(N4CCOCC4)cc3)c2c1,22,nt,6,0,13,4
COC(=O)c1c(NC(=O)C2CCCCC2)sc2c1CCN(C(C)C)C2,nt,-1,4,-2,3,1
O=C1Nc2cccnc2N(C(=O)CCl)c2ccccc21,12,47*,-3,0,0,3
Cc1ccc(NC(=O)CN2C(=O)N/C(=C/c3cc(C)n(-c4ccc(C(=O)O)cc4)c3C)C2=O)cc1,40,54*,-5,7,5,8
COc1ccccc1-c1nnc2n1N=C(c1ccc(O)c(O)c1)CS2,56*,nt,nt,nt,nt,nt
SMILES,NSD2 inh,CASP6 VEID inh,MBD2 inh,LEDGF integ inh,UHRF1 binding,TDP2 inh
CCCc1nc2c(C)cc(Br)cn2c1Cc1ccccc1C(F)(F)F,nt,-3,9,1,22*,-1
CN(C)Cc1cc(C(C)(C)C)cc(C(C)(C)C)c1O,-2,-1,-3,3,1,-4
CC1Cc2ccccc2N1C(=O)COC(=O)c1ccc([N+](=O)[O-])o1 (stereo not drawn),nt,47*,-6,4,-5,16
CCCN(CCC)CCCNC(=O)c1cc2c(-c3ccc(OC)c(OC)c3)nn(C)c2s1,36,-4,7,-4,23*,-7
CCC(=O)N1CCC1(C)C(=O)Nc1cccc2cccnc12 (stereo not drawn),1,78*,-8,-1,-2,3
COc1ccc(NC(=O)Nc2ccccc2F)c([N+](=O)[O-])c1,-2,39*,-8,-1,-4,4
O=C(O)c1cccc(-n2cccc2/C=C2/NC(=O)N(Cc3ccccc3F)C2=O)c1,11,76*,-6,2,4,8
N#Cc1ccccc1OCC(=O)NC1CCCCCC1,-1,0,7,2,7,2
COc1ccccc1N(C(C)=O)C1=C(Cl)C(=O)c2ccccc2C1=O,37,23,-5,2,7,23
CN(C)C(=O)c1cccc(-c2ccc3n(c2=O)C[C@@H]2N[C@H]3[C@H](C(=O)NC3CCC3)[C@H]2CO)c1,nt,3,nt,nt,nt,nt
C[C@H]1CN([C@@H](C)CO)C(=O)Cc2cc(N(C)C)ccc2O[C@@H]1CN(C)C(=O)Nc1ccc(C(F)(F)F)cc1,nt,-2,nt,nt,nt,nt
O=C(C1CCCCC1)N1CC2(C1)[C@@H](c1ccccc1)[C@@H](CO)N2Cc1ccc(Cl)cc1,nt,-1,nt,nt,nt,nt
O=C(CCCN1CC=C(n2c(=O)[nH]c3ccccc32)CC1)c1ccc(F)cc1,nt,-1,2,-2,23*,-1
O=C(O)C/C(=C\c1cc(Cl)c2c(c1)OCO2)c1nc2ccccc2s1,8,60*,-8,4,-1,9
COc1ccc2c3c([nH]c2c1)[C@@H](CO)N(Cc1ccccc1F)CC31CN(C(=O)C2CCCC2)C1,nt,-2,nt,nt,nt,nt
Cc1cc2ccccn2c1C(=O)c1ccncc1,7,nt,0,-3,-2,1
O=Cc1ccc(Oc2nc(Cl)ncc2F)cc1,-1,42*,-6,4,4,3
Cc1c(C(=O)Nc2ccc(S(=O)(=O)NCC3CCCO3)cc2)cccc1[N+](=O)[O-] (stereo not drawn),-9,1,-3,1,21*,5
